Assay results of several laboratories.
Each line is one published result; the experiments were not run side by side.
Cell line: NCI-H1299
Read-out: cell growth or viability

SMILES	method	tested at	time	measurement	value
COc1cccc(-c2ccc(/C(C)=N/O)c(O)c2Cl)c1	MTT	30 µM	48 h	viability	90%
CCCc1ccc(OCC(O)CNC/C=C/c2ccccc2OC)cc1 (centres unmarked)	CCK-8		72 h	IC50	11.4 µM
CN1C[C@H](C(=O)N[C@]2(C)O[C@@]3(O)[C@@H]4CCCN4C(=O)[C@H](Cc4ccccc4)N3C2=O)C[C@@H]2c3cccc4[nH]cc(c34)C[C@H]21	MTT		72 h	EC50	70 µM
Cc1cc2c(cc1N1C(=O)c3cccc4c(CCCO)ccc(c34)C1=O)n(C)c(=O)n2C (racemic)	resazurin			GI50	> 10 µM
C=C(c1ccc(C(=O)O)cc1)c1cc2c(cc1C)C(C)(C)CCC2(C)C	MTT		72 h	EC50	44 µM
COc1ccccc1OCCN1CCOC(COc2cccc3[nH]c4ccccc4c23)C1 (centres unmarked)	CCK-8		72 h	IC50	> 100 µM
COc1ccc(-c2ccc(/C(C)=N/O)c(O)c2Cl)cc1C	MTT	30 µM	48 h	viability	76%
COc1ccccc1C#CCNCC(O)COc1cccc2[nH]c3ccccc3c12 (centres unmarked)	CCK-8		72 h	IC50	> 100 µM
Cc1c(-c2cccc(C(F)(F)F)c2)sc2[nH]c(=O)n([C@H](C)c3cccc4ccccc34)c(=O)c12		10 µM		inhibition	> 80%
C/C(=N\O)c1ccc(-c2cccc(C#N)c2)c(Cl)c1O	MTT	30 µM	48 h	viability	82%
COc1cc2c(Nc3ccc(NC(=O)c4ccccc4)cc3)ncnc2cc1OCCCN1CCOCC1	MTS		72 h	IC50	0.7 µM
